Legend:
[1] = target: Hepatocyte growth factor receptor (Homo sapiens, UniProt P08581); assay: Inhibition of c-Met (unknown origin) using poly (Glu, Tyr) 4:1 as substrate after 30 mins by HTRF assay
[2] = target: Epidermal growth factor receptor (Homo sapiens, UniProt P00533); assay: Inhibition of EGFR (unknown origin) using poly (Glu, Tyr) 4:1 as substrate after 30 mins by HTRF assay
Procedure, shortened: (§1)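 Purified kinase protein added to start the reaction on preloaded poly(Glu,Tyr) 4:1 substrate at 20 µg/mL. ATP 10 mM solution in HEPES 50 mM pH 7.0 buffer with DTT, MgCl₂, MnCl₂ and 0.1% NaN₃. Compounds added in 1% DMSO. Reaction run 30 min at 25°C, stopped with Streptavidin-XL665 plus Tk antibody cryptate, read at 320/615 nm. Percent inhibition taken against enzyme-free and full-enzyme controls; IC50 from inhibition curves.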

HT-29 [3] = assay: Cytotoxicity against human HT-29 cells after 72 hrs by MTT assay; conditions: HT-29, 72 h
U-87 MG [4] = assay: Cytotoxicity against human U87MG cells after 72 hrs by MTT assay; format: functional, cell-based, U-87MG ATCC
Procedure, shortened: (§2)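 Cells grown in MEM with 10% FBS. About 4 × 10³ cells per well, incubated 24 h at 37°C in 5% CO₂. Compound added at the indicated final concentrations, then 72 h culture. MTT at […] final for 4 h at 37°C. Three independent experiments; IC50 reported as mean.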

NCI-H460 = assay: Cytotoxicity against human H460 cells after 72 hrs by MTT assay; format: functional, cell-based; conditions: NCI-H460, 72 h; procedure, shortened: as §2
A549 [5] = assay: Cytotoxicity against human A549 cells after 72 hrs by MTT assay; conditions: A549, 72 h
A549 [6] = assay: Potency index, ratio of foretinib IC50 to compound IC50 for human A549 cells; format: functional
[7] = target: Vascular endothelial growth factor receptor 2 (Homo sapiens, UniProt P35968); assay: Inhibition of VEGFR-2 (unknown origin) using poly (Glu, Tyr) 4:1 as substrate after 30 mins by HTRF assay; procedure, shortened: as §1
[8] = Potency index, ratio of foretinib IC50 to compound IC50 for human H460 cells; format: functional
[9] = target: Platelet-derived growth factor receptor beta (Homo sapiens, UniProt P09619); assay: Inhibition of PDGFRbeta (unknown origin) using poly (Glu, Tyr) 4:1 as substrate after 30 mins by HTRF assay; procedure, shortened: as §1
[10] = target: T1, Receptor-type tyrosine-protein kinase FLT3 (Homo sapiens, UniProt P36888); assay: Inhibition of Flt-3 (unknown origin) using poly (Glu, Tyr) 4:1 as substrate after 30 mins by HTRF assay; procedure, shortened: as §1
T1 sequence (P36888 whole entry): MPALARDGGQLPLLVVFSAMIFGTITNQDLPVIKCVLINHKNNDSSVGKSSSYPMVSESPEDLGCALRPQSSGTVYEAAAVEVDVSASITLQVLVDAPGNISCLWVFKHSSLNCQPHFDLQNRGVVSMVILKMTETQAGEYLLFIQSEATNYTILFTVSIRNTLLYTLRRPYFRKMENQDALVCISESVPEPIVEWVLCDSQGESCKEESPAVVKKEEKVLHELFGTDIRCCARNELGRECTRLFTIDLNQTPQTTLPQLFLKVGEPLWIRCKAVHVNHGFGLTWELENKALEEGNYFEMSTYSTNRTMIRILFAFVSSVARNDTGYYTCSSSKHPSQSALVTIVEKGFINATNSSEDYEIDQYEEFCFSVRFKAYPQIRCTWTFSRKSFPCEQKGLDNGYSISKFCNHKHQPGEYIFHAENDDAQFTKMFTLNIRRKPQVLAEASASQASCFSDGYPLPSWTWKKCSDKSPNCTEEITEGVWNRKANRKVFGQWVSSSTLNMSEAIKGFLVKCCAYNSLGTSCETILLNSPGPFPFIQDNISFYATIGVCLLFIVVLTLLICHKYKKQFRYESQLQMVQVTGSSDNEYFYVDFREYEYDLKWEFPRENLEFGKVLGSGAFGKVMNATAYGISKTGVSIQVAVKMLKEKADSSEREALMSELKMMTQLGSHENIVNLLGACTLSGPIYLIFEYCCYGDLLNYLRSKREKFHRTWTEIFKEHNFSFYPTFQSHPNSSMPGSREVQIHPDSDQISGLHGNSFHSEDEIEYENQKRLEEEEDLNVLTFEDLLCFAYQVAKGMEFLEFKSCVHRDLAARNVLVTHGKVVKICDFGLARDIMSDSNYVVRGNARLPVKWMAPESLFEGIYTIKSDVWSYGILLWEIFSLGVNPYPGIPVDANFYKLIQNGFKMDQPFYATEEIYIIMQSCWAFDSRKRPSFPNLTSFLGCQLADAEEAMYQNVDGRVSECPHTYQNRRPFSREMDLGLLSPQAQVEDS

[11] = target: Mast/stem cell growth factor receptor Kit (Homo sapiens, UniProt P10721); assay: Inhibition of c-Kit (unknown origin) using poly (Glu, Tyr) 4:1 as substrate after 30 mins by HTRF assay; procedure, shortened: as §1
U-87 MG [12] = assay: Potency index, ratio of foretinib IC50 to compound IC50 for human U87MG cells; format: functional, U-87MG ATCC
HT-29 [13] = assay: Potency index, ratio of foretinib IC50 to compound IC50 for human HT-29 cells; format: functional

Hepatocyte growth factor receptor, sequence (P08581 whole entry): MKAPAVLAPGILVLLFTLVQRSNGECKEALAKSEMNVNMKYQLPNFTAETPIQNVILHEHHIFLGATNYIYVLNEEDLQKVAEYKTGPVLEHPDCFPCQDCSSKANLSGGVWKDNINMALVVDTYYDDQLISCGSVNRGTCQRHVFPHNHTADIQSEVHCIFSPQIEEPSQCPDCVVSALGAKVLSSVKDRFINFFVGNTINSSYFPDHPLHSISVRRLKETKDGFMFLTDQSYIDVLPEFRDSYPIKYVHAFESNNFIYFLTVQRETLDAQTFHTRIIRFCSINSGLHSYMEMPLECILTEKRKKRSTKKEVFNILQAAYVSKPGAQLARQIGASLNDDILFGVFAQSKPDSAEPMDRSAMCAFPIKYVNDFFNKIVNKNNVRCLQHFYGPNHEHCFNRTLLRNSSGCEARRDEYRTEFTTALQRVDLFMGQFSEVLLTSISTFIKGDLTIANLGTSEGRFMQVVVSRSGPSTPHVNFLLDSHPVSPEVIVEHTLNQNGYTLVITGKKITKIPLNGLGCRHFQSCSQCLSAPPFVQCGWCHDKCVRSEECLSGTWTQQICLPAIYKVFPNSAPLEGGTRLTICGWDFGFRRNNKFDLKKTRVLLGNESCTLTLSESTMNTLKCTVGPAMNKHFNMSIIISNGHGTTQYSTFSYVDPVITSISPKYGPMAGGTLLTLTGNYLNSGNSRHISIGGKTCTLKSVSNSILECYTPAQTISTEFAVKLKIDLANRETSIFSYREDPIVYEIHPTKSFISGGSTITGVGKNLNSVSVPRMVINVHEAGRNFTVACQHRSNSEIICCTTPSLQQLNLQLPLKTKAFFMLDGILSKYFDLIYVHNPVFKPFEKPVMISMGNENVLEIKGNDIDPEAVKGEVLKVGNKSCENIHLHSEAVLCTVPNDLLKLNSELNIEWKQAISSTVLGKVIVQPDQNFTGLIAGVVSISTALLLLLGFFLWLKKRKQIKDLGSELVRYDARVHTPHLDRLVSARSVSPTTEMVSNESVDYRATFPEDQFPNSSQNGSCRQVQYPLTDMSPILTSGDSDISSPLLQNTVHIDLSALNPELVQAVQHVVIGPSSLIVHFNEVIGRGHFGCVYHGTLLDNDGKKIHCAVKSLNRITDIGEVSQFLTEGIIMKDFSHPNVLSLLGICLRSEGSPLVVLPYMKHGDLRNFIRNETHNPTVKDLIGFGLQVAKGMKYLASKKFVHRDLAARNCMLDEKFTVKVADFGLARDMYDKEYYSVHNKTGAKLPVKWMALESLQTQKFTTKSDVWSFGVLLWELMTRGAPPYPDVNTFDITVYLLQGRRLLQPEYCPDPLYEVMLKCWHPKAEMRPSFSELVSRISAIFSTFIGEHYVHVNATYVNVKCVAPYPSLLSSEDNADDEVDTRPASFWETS
Vascular endothelial growth factor receptor 2, sequence (P35968 whole entry): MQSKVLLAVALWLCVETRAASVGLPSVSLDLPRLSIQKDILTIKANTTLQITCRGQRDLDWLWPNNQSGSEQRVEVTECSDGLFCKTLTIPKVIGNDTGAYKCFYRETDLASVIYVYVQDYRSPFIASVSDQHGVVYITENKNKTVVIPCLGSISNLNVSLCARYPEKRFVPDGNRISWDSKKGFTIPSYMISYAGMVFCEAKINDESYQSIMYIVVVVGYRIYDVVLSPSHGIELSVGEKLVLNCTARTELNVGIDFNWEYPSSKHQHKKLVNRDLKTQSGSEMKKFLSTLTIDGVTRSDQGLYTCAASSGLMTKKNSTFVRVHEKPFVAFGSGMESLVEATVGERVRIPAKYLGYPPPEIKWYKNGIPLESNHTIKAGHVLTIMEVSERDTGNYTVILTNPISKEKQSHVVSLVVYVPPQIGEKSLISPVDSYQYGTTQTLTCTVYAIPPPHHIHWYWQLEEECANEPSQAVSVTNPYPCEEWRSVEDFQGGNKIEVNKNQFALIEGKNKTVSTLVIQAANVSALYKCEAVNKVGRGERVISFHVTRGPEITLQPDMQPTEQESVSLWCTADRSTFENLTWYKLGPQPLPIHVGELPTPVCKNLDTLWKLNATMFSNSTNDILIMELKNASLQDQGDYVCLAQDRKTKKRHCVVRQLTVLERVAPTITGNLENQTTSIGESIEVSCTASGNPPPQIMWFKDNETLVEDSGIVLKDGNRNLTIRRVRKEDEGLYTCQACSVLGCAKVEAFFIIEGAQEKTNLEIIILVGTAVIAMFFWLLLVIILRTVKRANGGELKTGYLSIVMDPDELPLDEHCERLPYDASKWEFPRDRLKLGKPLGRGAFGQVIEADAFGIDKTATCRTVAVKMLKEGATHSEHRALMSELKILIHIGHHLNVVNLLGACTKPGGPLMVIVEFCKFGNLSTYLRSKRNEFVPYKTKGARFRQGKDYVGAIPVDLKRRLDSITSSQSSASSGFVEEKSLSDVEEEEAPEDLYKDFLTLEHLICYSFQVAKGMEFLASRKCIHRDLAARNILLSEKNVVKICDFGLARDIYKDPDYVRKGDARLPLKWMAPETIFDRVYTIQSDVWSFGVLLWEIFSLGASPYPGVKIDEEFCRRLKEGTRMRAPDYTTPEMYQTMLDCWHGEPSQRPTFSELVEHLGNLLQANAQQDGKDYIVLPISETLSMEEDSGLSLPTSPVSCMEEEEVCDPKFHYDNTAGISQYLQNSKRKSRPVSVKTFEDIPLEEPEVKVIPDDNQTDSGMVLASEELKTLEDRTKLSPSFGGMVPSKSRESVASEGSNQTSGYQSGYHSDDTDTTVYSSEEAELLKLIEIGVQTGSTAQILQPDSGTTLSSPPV
Epidermal growth factor receptor, sequence (P00533 whole entry): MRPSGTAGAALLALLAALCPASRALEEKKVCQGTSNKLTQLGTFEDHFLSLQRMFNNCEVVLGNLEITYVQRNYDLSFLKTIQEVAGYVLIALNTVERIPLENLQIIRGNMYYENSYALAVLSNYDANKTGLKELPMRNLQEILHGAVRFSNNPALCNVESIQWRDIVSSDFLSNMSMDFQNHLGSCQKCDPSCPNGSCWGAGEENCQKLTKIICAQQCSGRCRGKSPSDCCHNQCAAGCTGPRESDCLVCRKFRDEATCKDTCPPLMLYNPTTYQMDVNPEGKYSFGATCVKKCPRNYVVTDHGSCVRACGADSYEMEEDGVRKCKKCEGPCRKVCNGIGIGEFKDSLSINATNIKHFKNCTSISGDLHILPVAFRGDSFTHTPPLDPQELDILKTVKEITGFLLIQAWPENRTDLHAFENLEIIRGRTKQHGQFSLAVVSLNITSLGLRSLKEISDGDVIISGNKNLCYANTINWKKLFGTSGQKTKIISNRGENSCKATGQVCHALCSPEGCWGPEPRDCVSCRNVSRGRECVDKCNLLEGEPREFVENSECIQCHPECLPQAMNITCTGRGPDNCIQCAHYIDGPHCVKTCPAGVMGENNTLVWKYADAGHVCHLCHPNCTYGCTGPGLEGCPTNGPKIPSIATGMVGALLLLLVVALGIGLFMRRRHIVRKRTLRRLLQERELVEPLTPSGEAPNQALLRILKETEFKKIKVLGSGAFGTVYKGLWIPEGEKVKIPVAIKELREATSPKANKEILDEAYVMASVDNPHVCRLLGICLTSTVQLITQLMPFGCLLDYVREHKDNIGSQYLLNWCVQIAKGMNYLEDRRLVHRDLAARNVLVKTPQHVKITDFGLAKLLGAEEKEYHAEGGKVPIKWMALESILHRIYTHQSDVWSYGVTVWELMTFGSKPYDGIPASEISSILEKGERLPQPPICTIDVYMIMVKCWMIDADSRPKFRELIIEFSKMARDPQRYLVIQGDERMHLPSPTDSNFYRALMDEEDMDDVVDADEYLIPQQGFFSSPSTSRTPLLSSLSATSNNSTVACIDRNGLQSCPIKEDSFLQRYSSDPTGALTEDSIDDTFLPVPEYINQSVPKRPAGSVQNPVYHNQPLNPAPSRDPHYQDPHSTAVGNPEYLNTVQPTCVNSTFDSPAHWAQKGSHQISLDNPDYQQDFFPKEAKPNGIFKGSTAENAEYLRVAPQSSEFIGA
Platelet-derived growth factor receptor beta, sequence (P09619 whole entry): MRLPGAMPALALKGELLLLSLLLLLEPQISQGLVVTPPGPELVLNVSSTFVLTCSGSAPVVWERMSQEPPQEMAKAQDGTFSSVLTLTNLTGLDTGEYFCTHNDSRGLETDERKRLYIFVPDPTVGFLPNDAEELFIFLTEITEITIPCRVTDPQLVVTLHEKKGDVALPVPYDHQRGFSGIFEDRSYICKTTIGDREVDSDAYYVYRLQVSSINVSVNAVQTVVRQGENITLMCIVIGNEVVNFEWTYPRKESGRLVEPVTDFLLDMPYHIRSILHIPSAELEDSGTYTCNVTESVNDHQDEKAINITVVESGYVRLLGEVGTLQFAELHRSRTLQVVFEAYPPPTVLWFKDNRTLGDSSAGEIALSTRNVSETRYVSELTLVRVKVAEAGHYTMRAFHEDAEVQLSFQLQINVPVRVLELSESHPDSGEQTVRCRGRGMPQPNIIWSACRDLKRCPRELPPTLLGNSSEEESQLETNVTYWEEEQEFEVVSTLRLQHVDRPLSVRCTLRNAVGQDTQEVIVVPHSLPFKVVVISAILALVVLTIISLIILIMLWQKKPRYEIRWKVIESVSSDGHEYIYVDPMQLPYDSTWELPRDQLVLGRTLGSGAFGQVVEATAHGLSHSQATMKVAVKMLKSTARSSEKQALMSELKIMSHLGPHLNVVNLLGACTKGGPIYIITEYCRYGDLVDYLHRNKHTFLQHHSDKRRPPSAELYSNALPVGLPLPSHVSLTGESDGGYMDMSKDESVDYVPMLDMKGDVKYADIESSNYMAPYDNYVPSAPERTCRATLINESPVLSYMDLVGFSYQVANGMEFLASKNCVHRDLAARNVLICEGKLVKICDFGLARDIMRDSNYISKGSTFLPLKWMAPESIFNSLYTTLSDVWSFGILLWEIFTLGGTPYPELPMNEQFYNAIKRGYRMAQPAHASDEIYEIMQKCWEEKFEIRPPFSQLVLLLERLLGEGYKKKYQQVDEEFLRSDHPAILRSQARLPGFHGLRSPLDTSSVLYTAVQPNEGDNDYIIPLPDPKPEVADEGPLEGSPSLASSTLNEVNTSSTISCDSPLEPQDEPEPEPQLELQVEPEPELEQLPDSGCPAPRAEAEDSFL

| SMILES | IC50 [1] | further results |
| --- | --- | --- |
| Cc1cc(=O)n(-c2ccccc2F)nc1C(=O)Nc1ccc(Oc2ccnc3[nH]ccc23)cc1 | 12.6 nM |  |
| Cc1cc(=O)n(-c2ccc(Br)cc2F)nc1C(=O)Nc1ccc(Oc2ccnc3[nH]ccc23)cc1 | 41.2 nM |  |
| Cc1cc(=O)n(-c2ccccc2C(F)(F)F)nc1C(=O)Nc1ccc(Oc2ccnc3c2ccn3C)cc1 | 46.3 nM |  |
| Cc1cc(=O)n(-c2ccc(F)cc2)nc1C(=O)Nc1ccc(Oc2ccnc3[nH]ccc23)c(F)c1 | 1.06 nM | IC50 [2]: 725 nM; IC50 (HT-29 [3]): 39 nM; IC50 (U-87 MG [4]): 760 nM; IC50 (NCI-H460): 91 nM; IC50 (A549 [5]): 46 nM; Ratio IC50 (A549 [6]): 7.8; IC50 [7]: 672 nM; Ratio IC50 [8]: 3.2; IC50 [9]: 3.26 nM; IC50 [10]: 1.32 nM; IC50 [11]: 318 nM; Ratio IC50 (U-87 MG [12]): 1.3; Ratio IC50 (HT-29 [13]): 6.4 |
| Cc1cc(=O)n(-c2cccc(F)c2)nc1C(=O)Nc1ccc(Oc2ccnc3[nH]ccc23)cc1 | 11.6 nM | IC50 (HT-29 [3]): 210 nM; IC50 (U-87 MG [4]): 3420 nM; IC50 (NCI-H460): 190 nM; IC50 (A549 [5]): 420 nM |
| Cc1cc(=O)n(-c2ccc(F)cc2)nc1C(=O)Nc1ccc(Oc2ccnc3c2ccn3C)cc1 | 9.21 nM |  |
| Cc1cc(=O)n(-c2cccc(C(F)(F)F)c2)nc1C(=O)Nc1ccc(Oc2ccnc3[nH]ccc23)cc1 | 35.3 nM |  |
| Cc1cc(=O)n(-c2ccccc2)nc1C(=O)Nc1ccc(Oc2ccnc3[nH]ccc23)cc1 | 18.3 nM |  |
| Cc1cc(=O)n(-c2cccc(C(F)(F)F)c2)nc1C(=O)Nc1ccc(Oc2ccnc3c2ccn3C)c(F)c1 | 29.3 nM | IC50 (HT-29 [3]): 360 nM; IC50 (U-87 MG [4]): 2310 nM; IC50 (NCI-H460): 520 nM; IC50 (A549 [5]): 620 nM |
| Cc1cc(=O)n(-c2ccc(F)c(Cl)c2)nc1C(=O)Nc1ccc(Oc2ccnc3c2ccn3C)cc1 | 45.3 nM |  |
| Cc1cc(=O)n(-c2cccc(F)c2)nc1C(=O)Nc1ccc(Oc2ccnc3[nH]ccc23)c(F)c1 | 5.61 nM |  |
| Cc1cc(=O)n(-c2cccc(C(F)(F)F)c2)nc1C(=O)Nc1ccc(Oc2ccnc3c2ccn3C)cc1 | 32.2 nM |  |
| Cc1cc(=O)n(-c2cccc(Br)c2)nc1C(=O)Nc1ccc(Oc2ccnc3c2ccn3C)cc1 | 10.5 nM |  |
| Cc1cc(=O)n(-c2ccccc2F)nc1C(=O)Nc1ccc(Oc2ccnc3[nH]ccc23)c(F)c1 | 5.02 nM |  |
| Cc1cc(=O)n(-c2ccc(Br)cc2F)nc1C(=O)Nc1ccc(Oc2ccnc3c2ccn3C)cc1 | 36.2 nM |  |
| Cc1cc(=O)n(-c2ccc(Cl)cc2Cl)nc1C(=O)Nc1ccc(Oc2ccnc3[nH]ccc23)cc1 | 56.3 nM |  |
| Cc1cc(=O)n(-c2ccccc2)nc1C(=O)Nc1ccc(Oc2ccnc3c2ccn3C)cc1 | 19.5 nM |  |

The remaining compounds from weak to strong by IC50 [1], led by results:

| IC50 [1] | SMILES | further results |
| --- | --- | --- |
| 49.2 nM | Cc1cc(=O)n(-c2ccc(Cl)cc2Cl)nc1C(=O)Nc1ccc(Oc2ccnc3c2ccn3C)cc1 |  |
| 46.9 nM | COc1ccc(-n2nc(C(=O)Nc3ccc(Oc4ccnc5[nH]ccc45)cc3)c(C)cc2=O)cc1 |  |
| 42.2 nM | Cc1cc(=O)n(-c2ccc(F)c(Cl)c2)nc1C(=O)Nc1ccc(Oc2ccnc3[nH]ccc23)cc1 |  |
| 41.3 nM | Cc1ccc(C)c(-n2nc(C(=O)Nc3ccc(Oc4ccnc5c4ccn5C)cc3)c(C)cc2=O)c1 |  |
| 39.5 nM | Cc1cc(=O)n(-c2ccccc2C(F)(F)F)nc1C(=O)Nc1ccc(Oc2ccnc3[nH]ccc23)cc1 |  |
| 33.5 nM | Cc1ccc(C)c(-n2nc(C(=O)Nc3ccc(Oc4ccnc5[nH]ccc45)cc3)c(C)cc2=O)c1 |  |
| 22.4 nM | Cc1cc(=O)n(-c2ccc(Cl)cc2Cl)nc1C(=O)Nc1ccc(Oc2ccnc3[nH]ccc23)c(F)c1 |  |
| 19.1 nM | Cc1ccccc1-n1nc(C(=O)Nc2ccc(Oc3ccnc4[nH]ccc34)cc2)c(C)cc1=O |  |
| 18.3 nM | COc1ccc(-n2nc(C(=O)Nc3ccc(Oc4ccnc5[nH]ccc45)c(F)c3)c(C)cc2=O)cc1 |  |
| 18.2 nM | Cc1cc(=O)n(-c2ccc(Br)cc2F)nc1C(=O)Nc1ccc(Oc2ccnc3[nH]ccc23)c(F)c1 |  |
| 15.3 nM | Cc1cc(=O)n(-c2cccc(F)c2)nc1C(=O)Nc1ccc(Oc2ccnc3c2ccn3C)cc1 | IC50 (HT-29 [3]): 320 nM; IC50 (U-87 MG [4]): 8820 nM; IC50 (NCI-H460): 320 nM; IC50 (A549 [5]): 410 nM |
| 14.4 nM | Cc1cc(=O)n(-c2ccccc2F)nc1C(=O)Nc1ccc(Oc2ccnc3c2ccn3C)cc1 |  |
| 11.2 nM | Cc1cc(=O)n(-c2ccccc2C(F)(F)F)nc1C(=O)Nc1ccc(Oc2ccnc3[nH]ccc23)c(F)c1 |  |
| 10.3 nM | Cc1ccccc1-n1nc(C(=O)Nc2ccc(Oc3ccnc4[nH]ccc34)c(F)c2)c(C)cc1=O |  |
| 8.42 nM | Cc1cc(=O)n(-c2ccc(F)cc2)nc1C(=O)Nc1ccc(Oc2ccnc3[nH]ccc23)cc1 | IC50 (HT-29 [3]): 140 nM; IC50 (U-87 MG [4]): 5460 nM; IC50 (NCI-H460): 160 nM; IC50 (A549 [5]): 230 nM |

From ChEMBL document CHEMBL4033630, “Discovery of novel 7-azaindole derivatives bearing dihydropyridazine moiety as c-Met kinase inhibitors” (Eur J Med Chem, 2017)
